ChEMBL document CHEMBL1133137, “Synthesis and biological effects of a new series of 2-amino-3-benzoylthiophenes as allosteric enhancers of A1-adenosine receptor” (Bioorg Med Chem Lett, 2000)

Legend:
Format in all cases: functional, cell-based
[1] = molecular target: T1, Adenosine receptor A1 (Homo sapiens) (UniProt P30542); experiment: Percentage of response to 10 uM of PD-81723 on CHO cells expressing the cloned human A1-adenosine receptor at 0.1 uM concentration
T1 sequence (whole entry): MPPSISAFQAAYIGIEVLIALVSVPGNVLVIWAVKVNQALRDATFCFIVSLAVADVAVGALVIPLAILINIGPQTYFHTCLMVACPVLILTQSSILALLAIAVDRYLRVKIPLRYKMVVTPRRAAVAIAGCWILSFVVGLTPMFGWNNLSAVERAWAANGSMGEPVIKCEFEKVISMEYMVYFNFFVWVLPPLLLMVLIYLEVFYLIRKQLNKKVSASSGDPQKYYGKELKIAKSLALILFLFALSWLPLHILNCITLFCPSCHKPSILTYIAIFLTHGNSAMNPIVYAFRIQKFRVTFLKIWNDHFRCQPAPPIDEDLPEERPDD
In short: (§1)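 CHO cells stably expressing recombinant human A1 receptors (~8000 fmol/mg protein), thawed from low-passage frozen stocks, grown to confluence over 48–72 h in Ham's F-12 with 10% FBS and G-418. Test compound incubated 6 min at 36 °C with 0.05–0.1 nM CPA. Reaction stopped with HCl (final 50 mM). cAMP in acid extracts measured by radioimmunoassay. Reduction normalized to the response to 10 μM PD 81,723.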

[2] = molecular target: T1, Adenosine receptor A1 (Homo sapiens); experiment: Percentage of response to 10 uM of PD-81723 on CHO cells expressing the cloned human A1-adenosine receptor at 1 uM concentration; in short: as §1
[3] = molecular target: T1, Adenosine receptor A1 (Homo sapiens); experiment: Percentage of response to 10 uM of PD-81723 on CHO cells expressing the cloned human A1-adenosine receptor at 10 uM concentration; in short: as §1
[4] = molecular target: T1, Adenosine receptor A1 (Homo sapiens); experiment: Percent response to 10 uM PD-81723 on CHO cells expressing human A1-adenosine receptor at 0.1 uM; An increase of cAmp content of cells; in short: as §1
[5] = molecular target: T1, Adenosine receptor A1 (Homo sapiens); experiment: Percentage of response to 10 uM of PD-81723 on CHO cells expressing the cloned human A1-adenosine receptor at 1 uM; An increase of cAmp content of cells; in short: as §1
[6] = molecular target: T1, Adenosine receptor A1 (Homo sapiens); experiment: Percentage of response to 10 uM of PD-81723 on CHO cells expressing the cloned human A1-adenosine receptor at 10 uM; An increase of cAmp content of cells; in short: as §1
[7] = molecular target: T1, Adenosine receptor A1 (Homo sapiens); experiment: Percentage of response to 10 uM of PD-81723 on CHO cells expressing the cloned human A1-adenosine receptor at 0.1 uM; in short: as §1
[8] = molecular target: T1, Adenosine receptor A1 (Homo sapiens); experiment: The compound was tested for its percentage of response to 10 uM of PD-81723 on CHO cells expressing the cloned human A1-adenosine receptor at 1 uM concentration; change of less than 5% of allosteric enhancement.; in short: as §1
[9] = molecular target: T1, Adenosine receptor A1 (Homo sapiens); experiment: The compound was tested for its percentage of response to 10 uM of PD-81723 on CHO cells expressing the cloned human A1-adenosine receptor at 10 uM; change of less than 5% of allosteric enhancement.; in short: as §1
[10] = molecular target: T1, Adenosine receptor A1 (Homo sapiens); experiment: The compound was tested for its percentage of response to 10 uM of PD-81723 on CHO cells expressing the cloned human A1-adenosine receptor at 10 uM concentration; change of less than 5% of allosteric enhancement.; in short: as §1
[11] = molecular target: T1, Adenosine receptor A1 (Homo sapiens); experiment: The compound was tested for its percentage of response to 10 uM of PD-81723 on CHO cells expressing the cloned human A1-adenosine receptor at 0.1 uM; An increase of cAmp content of cells; in short: as §1
[12] = molecular target: T1, Adenosine receptor A1 (Homo sapiens); experiment: The compound was tested for its percentage of response to 10 uM of PD-81723 on CHO cells expressing the cloned human A1-adenosine receptor at 10 uM; An increase of cAmp content of cells; in short: as §1
[13] = molecular target: T1, Adenosine receptor A1 (Homo sapiens); experiment: The compound was tested for its percentage of response to 10 uM of PD-81723 on CHO cells expressing the cloned human A1-adenosine receptor at 10 uM concentration; An increase of cAmp content of cells; in short: as §1
[14] = molecular target: T1, Adenosine receptor A1 (Homo sapiens); experiment: The compound was tested for its percentage of response to 10 uM of PD-81723 on CHO cells expressing the cloned human A1-adenosine receptor at 0.1; change of less than 5% of allosteric enhancement.; in short: as §1
[15] = molecular target: T1, Adenosine receptor A1 (Homo sapiens); experiment: The compound was tested for its percentage of response to 10 uM of PD-81723 on CHO cells expressing the cloned human A1-adenosine receptor at 0.1 uM concentration; An increase of cAmp content of cells; in short: as §1
[16] = molecular target: T1, Adenosine receptor A1 (Homo sapiens); experiment: The compound was tested for its percentage of response to 10 uM of PD-81723 on CHO cells expressing the cloned human A1-adenosine receptor at 1 uM; change of less than 5% of allosteric enhancement.; in short: as §1
[17] = molecular target: T1, Adenosine receptor A1 (Homo sapiens); experiment: The compound was tested for its percentage of response to 10 uM of PD-81723 on CHO cells expressing the cloned human A1-adenosine receptor at 1 uM; in short: as §1
[18] = molecular target: T1, Adenosine receptor A1 (Homo sapiens); experiment: The compound was tested for its percentage of response to 10 uM of PD-81723 on CHO cells expressing the cloned human A1-adenosine receptor at 10 uM; in short: as §1
[19] = molecular target: T1, Adenosine receptor A1 (Homo sapiens); experiment: The compound was tested for its percentage of response to 10 uM of PD-81723 on CHO cells expressing the cloned human A1-adenosine receptor at 0.1 uM concentration; change of less than 5% of allosteric enhancement; in short: as §1
[20] = molecular target: T1, Adenosine receptor A1 (Homo sapiens); experiment: The compound was tested for its percentage of response to 10 uM of PD-81723 on CHO cells expressing the cloned human A1-adenosine receptor at 0.1 uM concentration; change of less than 5% of allosteric enhancement.; in short: as §1

Structure (SMILES)	Response [1] [%]	Response [2] [%]	Response [3] [%]	other results
Cc1ccc(S(=O)(=O)N2CCc3c(sc(N)c3C(=O)c3ccccc3)C2)cc1	–	–	–	Response [4]: Increased cAMP; Response [5]: Increased cAMP; Response [6]: Increased cAMP
Nc1sc2c(c1C(=O)c1ccc(-c3ccccc3)cc1)CCNC2	–	–	–	Response [7]: < 5%; Response [8]: < 5%; Response [6]: Increased cAMP
Nc1sccc1C(=O)c1ccccc1	51	26	28	–
Nc1sc2c(c1C(=O)c1ccc(I)cc1)CCC2	–	–	–	Response [4]: Increased cAMP; Response [5]: Increased cAMP; Response [9]: < 5%
Nc1sc2c(c1C(=O)c1ccccc1)CCN(C(=O)OCc1ccccc1)C2	–	–	–	Response [4]: Increased cAMP; Response [5]: Increased cAMP; Response [6]: Increased cAMP
Nc1sc2c(c1C(=O)c1ccc(I)cc1)CCNC2	–	–	–	Response [7]: < 5%; Response [8]: < 5%; Response [10]: < 5%
CCOC(=O)CN1CCc2c(sc(N)c2C(=O)c2ccccc2)C1	–	–	–	Response [4]: Increased cAMP; Response [5]: Increased cAMP; Response [6]: Increased cAMP
Cc1sc(N)c(C(=O)c2cccc(C(F)(F)F)c2)c1C	13	40	100	–
Nc1sc2c(c1C(=O)c1ccc(Br)cc1)CCN(C(=O)OCc1ccccc1)C2	–	–	–	Response [11]: Increased cAMP; Response [5]: Increased cAMP; Response [12]: Increased cAMP
Nc1sc2c(c1C(=O)c1cccc(C(F)(F)F)c1)CCN(CCc1ccccc1)C2	–	–	–	Response [7]: < 5%; Response [8]: < 5%; Response [13]: Increased cAMP
Nc1sc2c(c1C(=O)c1cccc(C(F)(F)F)c1)CCN(Cc1ccccc1)C2	18	41	85	–
Nc1sc2c(c1C(=O)c1ccc(F)cc1)CCN(C(=O)OCc1ccccc1)C2	–	–	–	Response [7]: < 5%; Response [5]: Increased cAMP; Response [6]: Increased cAMP
Nc1sc2c(c1C(=O)c1ccc(Cl)cc1)CCN(C(=O)OCc1ccccc1)C2	–	–	–	Response [14]: < 5%; Response [5]: Increased cAMP; Response [6]: Increased cAMP
Nc1sccc1C(=O)c1ccc(Cl)cc1	7	8	25	–
Nc1sc2c(c1C(=O)c1ccc(Cl)cc1)CCN(Cc1ccccc1)C2	–	–	–	Response [7]: < 5%; Response [5]: Increased cAMP; Response [6]: Increased cAMP
Nc1sc2c(c1C(=O)c1ccccc1)CCN(CCc1ccc([N+](=O)[O-])cc1)C2	–	13	31	Response [4]: Increased cAMP
Nc1sc2c(c1C(=O)c1ccc(I)cc1)CCN(C(=O)OCc1ccccc1)C2	–	–	–	Response [7]: < 5%; Response [8]: < 5%; Response [10]: < 5%
Nc1sc2c(c1C(=O)c1cccc(C(F)(F)F)c1)CCN(CCCc1ccccc1)C2	–	7	22	Response [7]: < 5%
Nc1sc2c(c1C(=O)c1ccccc1)SCC2	–	–	68	Response [15]: Increased cAMP; Response [8]: < 5%
Nc1sc2c(c1C(=O)c1ccc(Cl)cc1)CCN(CCCc1ccccc1)C2	8	15	31	–
Nc1sc2c(c1C(=O)c1ccc(Cl)cc1)CCC2	–	–	–	Response [4]: Increased cAMP; Response [16]: < 5%; Response [10]: < 5%
Nc1sc2c(c1C(=O)c1ccc(-c3ccccc3)cc1)CCN(C(=O)OCc1ccccc1)C2	14	6	–	Response [10]: < 5%
Nc1sc2c(c1C(=O)c1ccc(Cl)cc1)CCN(CCc1ccc([N+](=O)[O-])cc1)C2	–	–	–	Response [4]: Increased cAMP; Response [17]: 13%; Response [5]: Increased cAMP; Response [18]: 31%; Response [6]: Increased cAMP
Nc1sc2c(c1C(=O)c1ccccc1)CCNC2	–	9	12	Response [7]: < 5%
Cc1sc(N)c(C(=O)c2ccccc2)c1C	–	–	19	Response [19]: < 5%; Response [5]: Increased cAMP
Nc1sc2c(c1C(=O)c1ccc(Br)cc1)CCNC2	–	–	–	Response [20]: < 5%; Response [8]: < 5%; Response [10]: < 5%

Continued, in another order:

Response [1] [%]	Response [2] [%]	Response [3] [%]	Structure (SMILES)	other results
24	39	68	Nc1sc2c(c1C(=O)c1ccc(Cl)cc1)CCCCCC2	–
26	36	61	Nc1sc2c(c1C(=O)c1ccc(F)cc1)CCCCC2	–
50	67	67	Nc1sc2c(c1C(=O)c1ccc(Br)cc1)CCCC2	–
14	79	68	Nc1sc2c(c1C(=O)c1ccc(-c3ccccc3)cc1)CCCC2	–
–	43	42	COc1ccc(C(=O)c2c(N)sc3c2CCC3)cc1	Response [7]: < 5%
58	32	–	Nc1sc2c(c1C(=O)c1ccc(Cl)cc1)CCN(CCc1ccccc1)C2	Response [6]: Increased cAMP
35	29	82	Nc1sc2c(c1C(=O)c1ccccc1)CCC2	–
–	54	36	COc1ccc(C(=O)c2c(N)sc3c2CCCCC3)cc1	Response [7]: < 5%
–	44	71	COc1ccc(C(=O)c2c(N)sc3c2CCCC3)cc1	Response [7]: < 5%
16	48	77	Nc1sc2c(c1C(=O)c1ccccc1)CCCC2	–
15	12	9	Nc1sc2c(c1C(=O)c1ccc(Cl)cc1)CCNC2	–
10	–	–	CCOC(=O)CN1CCc2c(sc(N)c2C(=O)c2ccc(Cl)cc2)C1	Response [5]: Increased cAMP; Response [6]: Increased cAMP
–	43	83	Nc1sc2c(c1C(=O)c1ccc(F)cc1)CCCC2	Response [7]: < 5%
57	58	86	Nc1sc2c(c1C(=O)c1ccc(Cl)cc1)CCCC2	–
31	53	72	Nc1sc2c(c1C(=O)c1ccc(Br)cc1)CCC2	–
30	52	92	Cc1sc(N)c(C(=O)c2ccc(Cl)cc2)c1C	–
–	43	65	Nc1sc2c(c1C(=O)c1ccc(F)cc1)CCC2	Response [7]: < 5%
–	29	54	Nc1sc2c(c1C(=O)c1ccccc1)CCCCC2	Response [15]: Increased cAMP
25	42	72	Nc1sc2c(c1C(=O)c1ccc(Cl)cc1)CCCCC2	–
